14 compounds from ChEMBL document CHEMBL1649408, “Synthesis and in vitro antimycobacterial activity of 8-OCH(3) ciprofloxacin methylene and ethylene isatin derivatives” (Eur J Med Chem, 2011) can be followed below.

≈ marks a conversion by molar mass, not a printed value.

For assay [1], the system named is Mycobacterium tuberculosis. Nature of the assay: Antimycobacterial activity against multidrug-resistant Mycobacterium tuberculosis 09710 after 7 days by serial double dilution technique. It is filed as functional. The following applies: Mycobacterium tuberculosis, 09710, 168 h. Put shortly: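 MDR strain (resistant to RIF, INH, EMB, SM), clinical isolate, tested by rapid direct susceptibility test. Compounds two-fold diluted in 2× Advanced Middlebrook 7H9 broth, final 256 to 1 µg/ml, mixed 1:1 with suspension containing 4 × 10^-3 mg cells. Incubated sealed at 37 °C in wet box; read at 3 days, redetermined at 7 days by high-magnification visual system. MIC = complete growth inhibition.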

Assay [2] relates to Mycobacterium tuberculosis. In words: Ratio of compound MIC to ciprofloxacin MIC for multidrug-resistant Mycobacterium tuberculosis 09710. The format is functional.

As usually defined, the MIC is the smallest concentration in the dilution series that meets the test's criterion for growth inhibition. A high value points to a need for much substance. For the compound `COc1c(N2CCN(CN3C(=O)/C(=N\NC(N)=S)c4ccccc43)CC2)c(F)cc2c(=O)c(C(=O)O)cn(C3CC3)c12`, the MIC in assay [1] turned out to be 6.75 µM (≈ 4.01 µg/mL). Moreover, in assay [2], the Ratio is 3.5.

In assay [1], `CCO/N=C1\C(=O)N(CN2CCN(c3c(F)cc4c(=O)c(C(=O)O)cn(C5CC5)c4c3OC)CC2)c2ccccc21` gave an MIC of 28.4 µM (≈ 16 µg/mL).

Regarding `O=C(O)c1cn(C2CC2)c2cc(N3CCNCC3)c(F)cc2c1=O` [CIPROFLOXACIN], in assay [1], the MIC worked out at 24.2 µM (≈ 8.01 µg/mL).

Regarding `CO[C@H]1/C=C/O[C@@]2(C)Oc3c(C)c(O)c4c(O)c(c(/C=N/N5CCN(C)CC5)c(O)c4c3C2=O)NC(=O)/C(C)=C\C=C\[C@H](C)[C@H](O)[C@@H](C)[C@@H](O)[C@@H](C)[C@H](OC(C)=O)[C@@H]1C` [RIFAMPIN], the MIC in assay [1] is more than 311 µM.

For the compound `CO/N=C1\C(=O)N(CN2CCN(c3c(F)cc4c(=O)c(C(=O)O)cn(C5CC5)c4c3OC)CC2)c2ccccc21`, in assay [1], the lowest concentration to inhibit growth (MIC) was 14.6 µM (≈ 8.01 µg/mL).

With `COc1c(N2CCN(CN3C(=O)/C(=N\NC(N)=O)c4cc(F)ccc43)CC2)c(F)cc2c(=O)c(C(=O)O)cn(C3CC3)c12`, in assay [1], the MIC stood at 6.72 µM (≈ 4 µg/mL). Also, the Ratio in assay [2] is 3.5.

For `COc1c(N2CCNCC2)c(F)cc2c(=O)c(C(=O)O)cn(C3CC3)c12`, the MIC in assay [1] worked out at 11.1 µM (≈ 4 µg/mL).

As to `COc1c(N2CCN(CN3C(=O)/C(=N\O)c4cc(F)ccc43)CC2)c(F)cc2c(=O)c(C(=O)O)cn(C3CC3)c12`, the MIC in assay [1] was 14.5 µM (≈ 8.01 µg/mL).

In turn, `NNC(=O)c1ccncc1` [ISONIAZID] registered an MIC in assay [1] of 467 µM (≈ 64 µg/mL).

`COc1c(N2CCN(CN3C(=O)C(=O)c4cc(F)ccc43)CC2)c(F)cc2c(=O)c(C(=O)O)cn(C3CC3)c12`: 14.9 µM (≈ 8.01 µg/mL) was the least that counted as inhibitory in assay [1] (MIC).

In assay [1], `COc1c(N2CCN(CN3C(=O)/C(=N\O)c4ccccc43)CC2)c(F)cc2c(=O)c(C(=O)O)cn(C3CC3)c12` registered an MIC of 29.9 µM (≈ 16 µg/mL).

`CO/N=C1\C(=O)N(CN2CCN(c3c(F)cc4c(=O)c(C(=O)O)cn(C5CC5)c4c3OC)CC2)c2ccc(F)cc21` came in with an MIC in assay [1] of 7.05 µM (≈ 4 µg/mL). The Ratio in assay [2] is listed as 3.5.

For `COc1c(N2CCN(CN3C(=O)/C(=N\NC(N)=O)c4ccccc43)CC2)c(F)cc2c(=O)c(C(=O)O)cn(C3CC3)c12`, the lowest concentration to inhibit growth in assay [1] (MIC) was 6.93 µM (≈ 4 µg/mL). Besides, the Ratio in assay [2] is reported as 3.5.

Take `COc1c(N2CCN(CN3C(=O)C(=O)c4ccccc43)CC2)c(F)cc2c(=O)c(C(=O)O)cn(C3CC3)c12`: the MIC in assay [1] is 30.8 µM (≈ 16 µg/mL).
